Consider 19 sequences from the EternaBench riboswitch data.

In this data set the test system is MS2 coat protein. The data set can be described thus: apparent Kd, MS2 coat protein; higher = weaker binding; RNA-MaP array; tryptophan 2.4 mM where present. A digest of the protocol: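 Binding was read on Illumina sequencing-chip clusters where stalled E. coli RNA polymerase had transcribed each design. A titration of SNAP-549-labelled MS2 coat protein began at 0.7 or 1.5 nM and doubled to 3 µM, once without ligand and once with constant ligand, in 100 mM Tris-HCl pH 7.5, 80 mM KCl, 4 mM MgCl2, BSA, DTT, yeast tRNA and Tween-20. The apparent Kd is the median of filtered per-cluster binding-curve fits, based on green signal normalised to red-channel RNA signal and control-cluster median Fmax.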

Where [1] appears, read: designed as: OFF switch for tryptophan, no ligand.
Where [2] appears, read: ligand present: tryptophan, designed as: OFF switch for tryptophan.
The mark [3] stands for this setting: designed as: ON switch for tryptophan, no ligand.
Setting [4] is: ligand present: tryptophan, designed as: ON switch for tryptophan.

For orientation: apparent Kd means the concentration giving half-maximal binding under the conditions of the assay. Regarding “CACGAAAGAUCGGCCGCCACUAAUCUAUGUGUUCUUUCACAUGAGGAUCACCCAUGUUCUUGCGUUAGGACCGGGAUUGAGCGUG”, the “apparent Kd” value came to 34.1 nM under setting [1] and 36.4 nM under setting [2].

In the case of “AAUAAUAGGUGAUCUUGUGUCGUACCGUAACGAGGACCGGUACGGCCGCCACUCGAACAUGAGGAUCACCCAUGUAUGUAUGAUA”, the “apparent Kd” value is, setting by setting: under setting [3], 171 nM; under setting [4], 128 nM.

With “AGGUGCGGCACGGCCGCCACUGCGGUGGUGUGACAUGAGGAUCACCCAUGUUGUCAUGCGGCCCUUAGGACCGGGUGGCGUGCCU”, the “apparent Kd” value amounted to 39.7 nM under setting [1] and 46 nM under setting [2].

On to “UUACCGUAAGGUAUACCGGUCUACAAUAAUCGAGGACCGGUACGGCCGCCACUCGAUGUGUAAUCACAUGAGGAUCACCCAUGUA”, for which the “apparent Kd” value under setting [3] is 23.3 nM and the “apparent Kd” value under setting [4] was 18.5 nM.

With “UAAUAAUUCCUCAUGUCACGAGUGGCAUAACGAGGACCGGUACGGCCGCCACUCGAACAUGAGGAUCACCCAUGUAGCCACUCGA”, the “apparent Kd” value was 143 nM under setting [3] and 113 nM under setting [4].

For “UAUAAUAACUCGGCCGCCACUGGCACAUGAGGAUCACCCAUGUCUAUAUAUAAUAUAUAGUUGCACAGGACCGGGAGAUAUAUAU”, the “apparent Kd” value runs as follows: under setting [1], 8.95 nM; under setting [2], 8.21 nM.

For the sequence “AUCAUAAUAGACUCGUUAGAUUAUAUGGAACGAGGACCGGUACGGCCGCCACUCGUGAUGUACAUGAGGAUCACCCAUGUUAGCA”, the “apparent Kd” value reads like this: under setting [3], 13.5 nM; under setting [4], 13.5 nM.

With “CCAUAAGUACCGGUCCUCAGAUCCUCAUGACGAGGACCGGUACGGCCGCCACUCGAAACAUGAGGAUCACCCAUGUAAUAAUACC”, the “apparent Kd” value reads like this: under setting [1], 39.2 nM; under setting [2], 26.4 nM.

“CUACAUGUAGUUAAACCGGUCAACAAUAAUCGAGGACCGGUACGGCCGCCACUCGAUGUGUUAUACACAUGAGGAUCACCCAUGU”: the “apparent Kd” value was determined as 23.2 nM under setting [3] and 18.9 nM under setting [4].

As to “GGUACAUGAGGAUCACCCAUGUAUUGGUACCGAGGACCGGUACGGCCGCCACUCGCAUGACAUGAGGAUCACCCAUGUGAAACCU”, the “apparent Kd” value worked out at 52.5 nM under setting [3] and 66.5 nM under setting [4].

In the case of “ACAUGAGGAUCACCCAUGUGUGUAAAUCCUCGAGGACCGGUACGGCCGCCACUCGAUCGAGUGUAAGUUGAAUGUAACAUUCAAC”, the “apparent Kd” value under setting [3] was found to be 88.4 nM and the “apparent Kd” value under setting [4] came out at 70.5 nM.

As for “CACAGUGCGAAUUUGAAUUCGCACGAUCCUCGAGGACCGGUACGGCCGCCACUCGCGCGGGUCGUACAUGAGGAUCACCCAUGUC”, the “apparent Kd” value by setting is: under setting [3], 166 nM; under setting [4], 842 nM.

For the sequence “ACACAAUACAUGAGGAUCACCCAUGUAUAACGAGGACCGGUACGGCCGCCACUCGAAUACUGUAAUCCUCGGAAUAUUAUGUGAA”, the “apparent Kd” value runs as follows: under setting [1], 39 nM; under setting [2], 19.1 nM.

Consider “UCGUUUUAGUCGGCCGCCACUGUAUGCAUGUUUAACAUGAGGAUCACCCAUGUCCCGUACUAUUUCAGGACCGGGACGUAAUCGA”, for which the “apparent Kd” value came out at 322 nM under setting [3] and 156 nM under setting [4].

For “GGGUCAGGCGCGGCCGCCACUGCGGUGAUGUGACAUGAGGAUCACCCAUGUUGUCAUGUGGCACAUAGGACCGGGUGCCUGGCCC”, the “apparent Kd” value reads like this: under setting [1], 30.1 nM; under setting [2], 29.9 nM.

On to “CCGCCUGCCUCACAUGAGGAUCACCCAUGUCGAGGACCGGUACGGCCGCCACUCGUCGUCGGUAAUACAGGCAUUGAAUAAUAUA”, for which the “apparent Kd” value worked out at 11.2 nM under setting [1] and 45.1 nM under setting [2].

As for “AGAGGUAUACAUGGAAACAUGUAUAUUUCACGAGGACCGGUACGGCCGCCACUCGGUACCGGAAACACAUGAGGAUCACCCAUGU”, the “apparent Kd” value is, setting by setting: under setting [1], 18.7 nM; under setting [2], 16.9 nM.

With “GCCGGUACGUCGGCAAAGCCGAUGUGCCAGCGAGGACCGGUACGGCCGCCACUCGUACAUGAGGAUCACCCAUGUCCGGUCCGGC”, the “apparent Kd” value under setting [3] was 44.7 nM and the “apparent Kd” value under setting [4] amounted to 49 nM.

In the case of “ACAUUGCGCACGGCCGCCACUGGCUAUAGAUUUAUAGCAUUAAUGAACAUGAGGAUCACCCAUGUCAGGACCGGGUGCGAACCAU”, the “apparent Kd” value came out at 17.3 nM under setting [3] and 19.7 nM under setting [4].
